Test results published in ChEMBL document CHEMBL3272242, “Sulfamylurea hypoglycemic agents. 6. High-potency derivatives” (J Med Chem, 1976).

Assays:
[1] = test system: Rattus norvegicus; assay: Hypoglycemic activity in 18 to 24 hrs-fasted rat assessed as reduction in blood glucose at 15 mg/kg, ip measured after 1 hr relative to saline-treated control; assay type: functional; set-up: scale not given: the % may be the effect or the level left; settings: route intraperitoneal
Method in brief: (§1)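 Unanesthetized male Charles River rats (200–250 g), fasted 18–24 h, in groups of five or six. Single ip dose. Tail-vein blood drawn before dosing and 1 h after. Glucose measured by ferricyanide reduction micromethod on an autoanalyzer. Value is the percent fall in blood glucose at 1 h versus a saline-treated control group. Significance levels are p < 0.05, 0.01 and 0.001.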

[2] = test system: Rattus norvegicus; assay: Hypoglycemic activity in 18 to 24 hrs-fasted rat assessed as reduction in blood glucose at 5 mg/kg, ip measured after 1 hr relative to saline-treated control; assay type: functional; set-up: scale not given: the % may be the effect or the level left; settings: route intraperitoneal; method in brief: as §1

| SMILES | Activity [1] [%] | Activity [2] [%] |
| --- | --- | --- |
| O=C(NC1CCCCC1)NS(=O)(=O)N1CCC(CCNC(=O)c2cccc3c2OCCO3)CC1 | 42 | 34 |
| COc1ccncc1C(=O)NCCC1CCN(S(=O)(=O)NC(=O)NC[C@@H]2C[C@@H]3C=C[C@@H]2C3)CC1 (relative stereo) |  | 14 |
| COc1ccc(Cl)cc1C(=O)NCCC1CCN(S(=O)(=O)NC(=O)NC[C@H]2C[C@@H]3CC[C@@H]2O3)CC1.O (relative stereo) |  | 27 |
| O=C(NC[C@@H]1C[C@@H]2C=C[C@@H]1C2)NS(=O)(=O)N1CCC(CCNC(=O)C(F)(F)F)CC1 (relative stereo) |  | 22 |
| O=C(NC[C@@H]1C[C@@H]2CC[C@@H]1O2)NS(=O)(=O)N1CCC(CCNC(=O)c2cccc3c2OCCO3)CC1 (relative stereo) | 13 | 15 |
| COc1ccc(Cl)cc1C(=O)NCCC1CCN(S(=O)(=O)NC(=O)NC23CC4CC(CC(C4)C2)C3)CC1 |  | 29 |
| COc1ncccc1C(=O)NCCC1CCN(S(=O)(=O)NC(=O)NC[C@@H]2C[C@@H]3CC[C@@H]2O3)CC1 (relative stereo) |  | 34 |
| Cn1cc(C(=O)NCCC2CCN(S(=O)(=O)NC(=O)NC3CCCCC3)CC2)c(=O)n(C)c1=O | 15 |  |
| O.O=C(NC1CCCCC1)NS(=O)(=O)N1CCC(CCNC(=O)c2ccnc3ccccc23)CC1 |  | 16 |
| COc1ncccc1C(=O)NCCC1CCN(S(=O)(=O)NC(=O)NCC2CCCO2)CC1 (centres undefined) |  | 16 |
| COc1ncccc1C(=O)NCCC1CCN(S(=O)(=O)NC(=O)NCC2CCCCO2)CC1 (centres undefined) |  | 12 |
| Cc1ncsc1C(=O)NCCC1CCN(S(=O)(=O)NC(=O)NC[C@@H]2C[C@@H]3C=C[C@@H]2C3)CC1 (relative stereo) | 25 | 11 |
| CCCNC(=O)NS(=O)(=O)N1CCC(CCNC(=O)c2cc(C(F)(F)F)nn2C)CC1 |  | 11 |
| COc1ccc2nccc(C(=O)NCCC3CCN(S(=O)(=O)NC(=O)NC4CCCCC4)CC3)c2c1.O |  | 15 |
| CC(=O)NCCC1CCN(S(=O)(=O)NC(=O)NC[C@@H]2C[C@@H]3C=C[C@@H]2C3)CC1 (relative stereo) | 25 | 18 |
| COc1ccc(NC(=O)NS(=O)(=O)N2CCC(CCNC(=O)c3cc(Cl)ccc3OC)CC2)cc1.O |  | 27 |
| O=C(NC1CCCCC1)NS(=O)(=O)N1CCC(CCNC(=O)c2nsc3ccccc23)CC1 | 17 |  |
| O=C(NC1CCCCC1)NS(=O)(=O)N1CCC(CCNC(=O)c2csnn2)CC1 |  | 19 |
| O=C(NC1CCCCC1)NS(=O)(=O)N1CCC(CCNC(=O)C(F)(F)F)CC1 |  | 13 |
| COc1ccc(Cl)cc1C(=O)NCC1CCN(S(=O)(=O)NC(=O)NC[C@@H]2C[C@@H]3C=C[C@@H]2C3)CC1 (relative stereo) |  | 15 |
| Cc1ncccc1C(=O)NCCC1CCN(S(=O)(=O)NC(=O)NC2CCCCC2)CC1 |  | 16 |
| CCOCCNC(=O)NS(=O)(=O)N1CCC(CCNC(=O)c2cccnc2OC)CC1 |  | 7 |
| Cn1cc(C(=O)NCCC2CCN(S(=O)(=O)NC(=O)NC[C@@H]3C[C@@H]4CC[C@@H]3C4)CC2)c(=O)n(C)c1=O.O (relative stereo) |  | 22 |
| O=C(NC[C@@H]1C[C@@H]2C=C[C@@H]1C2)NS(=O)(=O)N1CCC(CCNC(=O)c2cnsc2)CC1 (relative stereo) | 14 |  |

| SMILES | Activity [1] [%] | Activity [2] [%] |
| --- | --- | --- |
| O=C(NC1CCCCC1)NS(=O)(=O)N1CCC(CCNC(=O)c2ccc3ccccc3n2)CC1 |  | 11 |
| CCCNC(=O)NS(=O)(=O)N1CCC(CCNC(=O)c2cccc3c2OCCO3)CC1 | 25 |  |
| COc1ncccc1C(=O)NCCC1CCN(S(=O)(=O)NC(=O)NC[C@H]2C[C@@H]3CC[C@@H]2O3)CC1 (relative stereo) |  | 14 |
| COc1ccc(Cl)cc1C(=O)NCC1CCN(S(=O)(=O)NC(=O)NC2CCCCC2)CC1.O |  | 20 |
| CSc1ccc(C(F)(F)F)cc1C(=O)NCCC1CCN(S(=O)(=O)NC(=O)NC2CCCCC2)CC1 | 24 |  |
| O=C(NC[C@@H]1C[C@@H]2C=C[C@@H]1C2)NS(=O)(=O)N1CCC(CCNC(=O)c2cscn2)CC1 (relative stereo) | 37 |  |
| O=C(NC[C@@H]1C[C@@H]2C=C[C@@H]1C2)NS(=O)(=O)N1CCC(CCNC(=O)c2cnccc2Cl)CC1 (relative stereo) | 12 |  |
| CCCn1cc(C(=O)NCCC2CCN(S(=O)(=O)NC(=O)NC[C@@H]3C[C@@H]4C=C[C@@H]3C4)CC2)c(=O)n(CC)c1=O.O (relative stereo) |  | 19 |
| Cc1cccc(C(=O)NCCC2CCN(S(=O)(=O)NC(=O)NC[C@@H]3C[C@@H]4C=C[C@@H]3C4)CC2)n1 (relative stereo) |  | 20 |
| COc1ccc(C(=O)NCCC2CCN(S(=O)(=O)NC(=O)NC[C@@H]3C[C@@H]4C=C[C@@H]3C4)CC2)cn1 (relative stereo) | 32 | 11 |
| O=C(NC[C@@H]1C[C@@H]2C=C[C@@H]1C2)NS(=O)(=O)N1CCC(CCNC(=O)c2ccc3ccccc3n2)CC1 (relative stereo) |  | 21 |
| Cc1ncccc1C(=O)NCCC1CCN(S(=O)(=O)NC(=O)NC[C@@H]2C[C@@H]3C=C[C@@H]2C3)CC1.O (relative stereo) |  | 16 |
| CCCCCCNC(=O)NS(=O)(=O)N1CCC(CNC(=O)c2cc(Cl)ccc2OC)CC1 |  | 17 |
| O=C(NC1CCCCC1)NS(=O)(=O)N1CCC(CCNC(=O)C2Oc3ccccc3O2)CC1 |  | 8 |
| COc1ncccc1C(=O)NCCC1CCN(S(=O)(=O)NC(=O)NC[C@@H]2C[C@@H]3CC[C@@H]2C3)CC1 (relative stereo) |  | 35 |
| O=C(NC1CCCCC1)NS(=O)(=O)N1CCC(CCNC(=O)c2ccc3c(c2)OCO3)CC1 | 17 |  |
| O=C(NC[C@@H]1C[C@@H]2CC[C@@H]1O2)NS(=O)(=O)N1CCC(CCNC(=O)C2Oc3ccccc3O2)CC1 (relative stereo) | 38 | 15 |
| Cn1cc(C(=O)NCCC2CCN(S(=O)(=O)NC(=O)NC34CC5CC(CC(C5)C3)C4)CC2)c(=O)n(C)c1=O.O |  | 27 |
| COc1ccc(Cl)cc1C(=O)NCCC1CCN(S(=O)(=O)NC(=O)NN2CCCCCC2)CC1 |  | 36 |
| COc1ncccc1C(=O)NCCC1CCN(S(=O)(=O)NC(=O)NC[C@H]2C[C@@H]3C=C[C@@H]2C3)CC1 (relative stereo) |  | 20 |
| CC#N.O=C(NC[C@@H]1C[C@@H]2CC[C@@H]1O2)NS(=O)(=O)N1CCC(CCNC(=O)c2nc3ccccc3s2)CC1 (relative stereo) | 30 |  |
| COc1ccc2nccc(C(=O)NCCC3CCN(S(=O)(=O)NC(=O)NC[C@@H]4C[C@@H]5C=C[C@@H]4C5)CC3)c2c1 (relative stereo) |  | 10 |
| CCCCn1cc(C(=O)NCCC2CCN(S(=O)(=O)NC(=O)NC[C@@H]3C[C@@H]4C=C[C@@H]3C4)CC2)c(=O)n(CCCC)c1=O (relative stereo) |  | 12 |
| COc1ccc(Cl)cc1C(=O)NCCC1CCN(S(=O)(=O)NC(=O)NC[C@@H]2C[C@@H]3CC[C@@H]2O3)CC1 (relative stereo) |  | 30 |
